Experimental data taken from ChEMBL document CHEMBL4339251, “Prenylated Bibenzyls from the Chinese Liverwort Radula constricta and Their Mitochondria-Derived Paraptotic Cytotoxic Activities” (J Nat Prod, 2019).
Calls of active or inactive are those of the source. The calls are words filed in the database; no cut-off is given here.

Columns and labels:
A549 [1] = experiment: Induction of mitochondria-derived paraptosis in human A549 cells assessed as formation of fluorescent vacuoles after 3 hrs by Mito-Tracker staining based fluorescence microscopy; format: functional, cell-based
Summary of the method: (§1)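 Live-cell imaging. Treated cells on coverslips were stained with Mito-Tracker Red (100 nM) at 37 °C for 30 min, washed three times with PBS and stained with Hoechst 33342 (10 μg/mL) for 15 min. Images were taken by confocal or fluorescence microscopy at the indicated times.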

A549 [2] = experiment: Induction of apoptosis in human A549 cells assessed as late apoptotic cells at 20 uM by annexinV-FITC and propidium iodide staining based flow cytometric analysis (reference value: 3.14%); format: functional
NCI-H1299 [3] = experiment: Induction of ROS generation in human NCI-H1299 cells after 1 hr by DCFH-DA staining based flow cytometry relative to untreated control; format: functional
Summary of the method: (§2)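 ROS by flow cytometry. Cells were exposed for the indicated times, then stained with DCFH-DA (10 μM). DCF mean fluorescence intensity was compared with untreated control. Mean ± SD, n = 3.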

MCF7 = experiment: Cytotoxicity in human MCF7 cells assessed as reduction in cell viability incubated for 48 hrs by MTT assay; format: functional, cell-based; details: MCF7, 48 h
Summary of the method: (§3)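 MTT viability. U251 and NCI-H1299 were grown in DMEM, the other lines in RPMI 1640, each with 10% FBS, penicillin and streptomycin, at 37 °C in 5% CO2. Cells were seeded in 96-well plates overnight and exposed to a range of concentrations. MTT (5 mg/mL) was added for 4 h, formazan was dissolved in DMSO and absorbance read at 570 nm. Three independent experiments.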

NCI-H1299 [4] = experiment: Induction of cytoplasmic vacuolization in human NCI-H1299 cells at 10 uM treated for 3 hrs after pre-treatment with pan-caspase inhibitor Z-VAD-FMK for 1 hr by optical microscopy; format: functional, cell-based
Summary of the method: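 Caspase-inhibitor morphology. Cells were treated with DMSO, 20 μM Z-VAD-FMK, 10 μM compound, or the combinations for 3 h, then imaged by optical microscopy.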

NCI-H1299 [5] = experiment: Induction of apoptosis in human NCI-H1299 cells assessed as early apoptotic cells at 10 uM by annexinV-FITC and propidium iodide staining based flow cytometric analysis (reference value: 1.26%); format: functional
A549 [6] = experiment: Induction of mitochondria-derived paraptosis in human A549 cells assessed as induction of HMGB1 translocation from nucleus to cytoplasm at 10 uM incubated for 24 hrs by immunofluorescence staining; format: functional, cell-based
Summary of the method: (§4)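 HMGB1 immunofluorescence. Cells were treated at 10 μM for 24 h, fixed in 4% paraformaldehyde for 30 min, permeabilised with 0.3% Triton X-100 for 15 min and blocked with 5% BSA for 30 min. Anti-HMGB1 was applied at 4 °C overnight and the secondary antibody at 37 °C for 1 h. Nuclei were counterstained with DAPI and cells imaged by confocal microscopy.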

SW-620 = experiment: Cytotoxicity in human SW620 cells assessed as reduction in cell viability incubated for 48 hrs by MTT assay; format: functional, cell-based; details: SW-620, 48 h; summary of the method: as §3
A549 [7] = experiment: Induction of apoptosis in human A549 cells assessed as induction of PARP cleavage at 2.5 to 10 uM incubated for 24 hrs by Western blot analysis; format: functional, cell-based
Summary of the method: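 Western blot. Cells were cultured overnight in six-well plates, then exposed to various concentrations for 24 h before immunoblotting.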

NCI-H1299 [8] = experiment: Induction of mitochondria-derived paraptosis in human NCI-H1299 cells assessed as reduction in intensity of mitochondria fluorescence up to 24 hrs by Mito-Tracker staining based fluorescence microscopy; format: functional, cell-based
Summary of the method: (§5)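 Mitochondrial fluorescence. After treatment for the indicated times, cells were stained with Mito-Tracker Red (100 nM) and 10 000 cells per sample were analysed by flow cytometry. Cells with decreased red fluorescence were gated as "pale" cells.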

A549 [9] = experiment: Cytotoxicity in human A549 cells assessed as reduction in cell viability at 5 uM incubated for 24 hrs in presence of pan-caspase inhibitor Z-VAD-FMK by MTT assay; format: functional, cell-based
NCI-H1299 [10] = experiment: Induction of ROS generation in human NCI-H1299 cells by DCFH-DA staining based flow cytometry; format: functional, cell-based; details: TDE = time-dependent effect; summary of the method: as §2
HT-29 = experiment: Cytotoxicity in human HT-29 cells assessed as reduction in cell viability incubated for 48 hrs by MTT assay; format: functional, cell-based; details: HT-29, 48 h; summary of the method: as §3
A549 [11] = experiment: Induction of mitochondria-derived paraptosis in human A549 cells assessed as reduction in intensity of mitochondria fluorescence up to 24 hrs by Mito-Tracker staining based fluorescence microscopy; format: functional, cell-based; summary of the method: as §5
SMMC-7721 = experiment: Cytotoxicity in human SMMC7721 cells assessed as reduction in cell viability incubated for 48 hrs by MTT assay; format: functional, cell-based; details: SMMC-7721, 48 h; summary of the method: as §3
HepG2 = experiment: Cytotoxicity in human HepG2 cells assessed as reduction in cell viability incubated for 48 hrs by MTT assay; format: functional, cell-based; details: HepG2, 48 h
Summary of the method: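 MTT viability. Cells were seeded in 96-well plates overnight and exposed to a range of concentrations. MTT (5 mg/mL) was added for 4 h, formazan was dissolved in DMSO and absorbance read at 570 nm. Three independent experiments.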

NCI-H1299 [12] = experiment: Cytotoxicity in human NCI-H1299 cells assessed as reduction in cell viability at 5 uM incubated for 24 hrs in presence of pan-caspase inhibitor Z-VAD-FMK by MTT assay; format: functional, cell-based
NCI-H1299 [13] = experiment: Induction of apoptosis in human NCI-H1299 cells assessed as early apoptotic cells at 20 uM by annexinV-FITC and propidium iodide staining based flow cytometric analysis (reference value: 1.26%); format: functional
NCI-H1299 [14] = experiment: Induction of mitochondria-derived paraptosis in human NCI-H1299 cells assessed as formation of fusion among swollen mitochondria after 6 to 24 hrs by Mito-Tracker staining based fluorescence microscopy; format: functional, cell-based; summary of the method: as §1
A549 [15] = experiment: Cytotoxicity in human A549 cells assessed as reduction in cell viability incubated for 48 hrs by MTT assay; format: functional, cell-based; details: A549, 48 h; summary of the method: as §3
A549 [16] = experiment: Induction of cytoplasmic vacuolization in human A549 cells at 10 uM measured within 3 hrs by optical microscopy; format: functional, cell-based
Summary of the method: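 Morphology. A549 or NCI-H1299 cells were treated at 10 μM and vacuole formation was followed by optical microscopy at the indicated times.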

A549 [17] = experiment: Induction of mitochondria-derived paraptosis in human A549 cells assessed as formation of fusion among swollen mitochondria after 6 to 24 hrs by Mito-Tracker staining based fluorescence microscopy; format: functional, cell-based; summary of the method: as §1
A549 [18] = experiment: Induction of apoptosis in human A549 cells assessed as early apoptotic cells at 10 uM by annexinV-FITC and propidium iodide staining based flow cytometric analysis (reference value: 1.47%); format: functional
A549 [19] = experiment: Induction of mitochondria dysfunction in human A549 cells assessed as mitochondrial membrane potential incubated for 1 hr by JC-1 dye based flow cytometry relative to 0 hrs control; format: functional
Summary of the method: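 Membrane potential. After treatment for the indicated times, ΔΨm was measured by JC-1 (5 μg/mL) staining and flow cytometry, relative to the 0 h control. Mean ± SD, n = 3.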

KB = experiment: Cytotoxicity in human KB cells assessed as reduction in cell viability incubated for 48 hrs by MTT assay; format: functional, cell-based; summary of the method: as §3
U-251 = experiment: Cytotoxicity in human U251 cells assessed as reduction in cell viability incubated for 48 hrs by MTT assay; format: functional, cell-based; details: U-251, 48 h; summary of the method: as §3
NCI-H1299 [20] = experiment: Induction of mitochondria-derived paraptosis in human NCI-H1299 cells assessed as induction of HMGB1 translocation from nucleus to cytoplasm at 10 uM incubated for 24 hrs by immunofluorescence staining; format: functional, cell-based; summary of the method: as §4

Q: How did the Activity (A549 [1]) turn out when COC(=O)c1c(CCc2ccccc2)cc(O)c(CC=C(C)C)c1O was run?
A: The Activity was “Active”.

Q: And the Activity (A549 [2])?
A: The Activity was 4.14%.

Q: What about the “fold change (FC)” value (NCI-H1299 [3]) of the same molecule?
A: The value was 30.

Q: What about the IC50 (MCF7) of the same molecule?
A: The IC50 was 10.2 µM.

Q: And the Activity (NCI-H1299 [4])?
A: Its Activity is “Active”.

Q: What about the Activity (NCI-H1299 [5]) of the same molecule?
A: The Activity was 0.57%.

Q: And the Activity (A549 [6])?
A: Its Activity is “Active”.

Q: And the IC50 (SW-620)?
A: The IC50 was 6.3 µM.

Q: What about the Activity (A549 [7]) of the same molecule?
A: Its Activity is “inactive”.

Q: What about the Activity (NCI-H1299 [8]) of the same molecule?
A: Its Activity is “Active”.

Q: And the Activity (A549 [9])?
A: Its Activity is “Active”.

Q: What about the Activity (NCI-H1299 [10]) of the same molecule?
A: The Activity was “Tde”.

Q: What about the IC50 (HT-29) of the same molecule?
A: The IC50 was 5 µM.

Q: And the Activity (A549 [11])?
A: Its Activity is “Active”.

Q: What about the IC50 (SMMC-7721) of the same molecule?
A: Its IC50 is 8.6 µM.

Q: And the IC50 (HepG2)?
A: Its IC50 is 6.3 µM.

Q: What about the Activity (NCI-H1299 [12]) of the same molecule?
A: The Activity was “Active”.

Q: What about the Activity (NCI-H1299 [13]) of the same molecule?
A: Its Activity is 1.11%.

Q: And the Activity (NCI-H1299 [14])?
A: The Activity was “Active”.

Q: What about the IC50 (A549 [15]) of the same molecule?
A: Its IC50 is 6 µM.

Q: What about the Activity (A549 [16]) of the same molecule?
A: The Activity was “Active”.

Q: What about the Activity (A549 [17]) of the same molecule?
A: The Activity was “Active”.

Q: What about the Activity (A549 [18]) of the same molecule?
A: Its Activity is 0.75%.

Q: What about the Activity (A549 [19]) of the same molecule?
A: The Activity was 50%.

Q: And the IC50 (KB)?
A: Its IC50 is 6.7 µM.

Q: What about the IC50 (U-251) of the same molecule?
A: The IC50 was 9 µM.

Q: And the Activity (NCI-H1299 [20])?
A: The Activity was “Active”.
